# Sampled rows, rich in hits. Any-hit rate of the full collection: about 4.6%.
# HDAC3 inh = inhibitors of human histone deacetylase 3; recombinant HDAC3, fluorogenic peptide/trypsin coupled, fluorescence; inhibition, % at 8.3 µM; hit rate 0.15% among 320,000; AID 2718; in the data active means inhibition above about 26%, passing the limit was not always enough
# ALR inh = human ALR oxidase inhibition via reduced H2O2; inhibition, % (no concentration beside the values); hit rate 3.8% among 290,000; purified ALR, DTT oxidation, H2O2 HRP-luminol luminescence; P55789; AID 485317;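 active means mean replicate inhibition above about 79%, with every replicate also reaching it, limit read from the data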
# Target sequence (P55789 whole entry, looked up): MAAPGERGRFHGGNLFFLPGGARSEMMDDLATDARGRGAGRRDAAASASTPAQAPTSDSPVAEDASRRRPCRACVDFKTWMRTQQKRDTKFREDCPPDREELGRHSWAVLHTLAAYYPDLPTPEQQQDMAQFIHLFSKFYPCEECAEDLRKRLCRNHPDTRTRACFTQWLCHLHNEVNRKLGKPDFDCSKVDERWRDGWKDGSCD
# FAS-TE inh = blocks the thioesterase domain of human fatty acid synthase. P49327. recombinant FAS-TE, OMFH fluorogenic substrate, fluorescence endpoint. inhibition, % at 15 µM. hit rate 0.67% among 360,000;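 active means compounds whose normalised, plate-corrected inhibition of enzyme fluorescence in the single-dose primary screen is 50% or more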
# Rtt109 Vps75 = blocks Candida albicans Rtt109/Vps75 acetyltransferase activity | hit rate 0.16% among 330,000 | Q5AAJ8 | inhibition, % at 34.9 µM | purified Rtt109/Vps75, ThioGlo CoA-SH fluorescence, 4 h;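 active means inhibition of at least 50% in every replicate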
# M18AAP inhibitor = blocks P. falciparum M18 aspartyl aminopeptidase. recombinant PfM18AAP, H-Glu-NHMec fluorogenic cleavage. inhibition, % at 7.35 µM. hit rate 1.2% among 290,000. AID 1822;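 active means inhibition above the campaign mean inhibition over all tested compounds plus 3 SD, cut at about 28% in these data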
# UCH37 inh = inhibitors of human deubiquitinating enzyme UCH37; hit rate 0.33% among 330,000; purified proteasome/UCH37, Ub-AMC cleavage fluorescence; inhibition, % (concentration not given with the values); AID 588478;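 active means mean inhibition over replicate wells above about 20%, limit read from the data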
#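 Material: Human UCH37 enzyme supplied as purified proteasome complex | Schedule: 30 min compound-proteasome preincubation then 25 min substrate reaction, room temperature | Detection: AMC fluorescence from Ub-AMC cleavage, excitation 355 nm, emission 460 nm | Benchmarks: Wells without proteasome as full block, compound-free enzyme plus substrate as uninhibited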
# FAS-TE conf = confirmation of human fatty acid synthase thioesterase inhibitors; hit rate 45% among 2,300; shares compounds with FAS-TE inh; inhibition, % at 15 µM; recombinant FAS-TE, OMFH fluorogenic substrate, fluorescence; AID 624325;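 active means compounds inhibiting the enzyme by at least 50% at 15 µM in any one of the replicates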
# A number is an active result; – = inactive; · = no result shown.
SMILES,HDAC3 inh,ALR inh,FAS-TE inh,Rtt109 Vps75,M18AAP inhibitor,UCH37 inh,FAS-TE conf
O=C(c1ccc2c(c1)OCO2)N1CCC2(CC1)Oc1ccc(F)cc1C(=O)C21CC(c2ccccc2)=NO1 (stereo unspecified),–,–,67.4,–,·,–,–
Cc1nn(Cc2ccc([N+](=O)[O-])cc2)c(=O)n1-c1cccc(Cl)c1,–,–,66,–,–,–,75
CCOC(=O)c1cc2c(=O)n3ccccc3nc2n(C(C)C)c1=NC(=O)c1c(-c2c(F)cccc2Cl)noc1C,–,·,94.2,–,–,–,–
Cc1c(Cl)cccc1N1C(=O)C(N2C(=O)c3cccc([N+](=O)[O-])c3C2=O)C1c1cccs1 (stereo unspecified),–,–,63,–,–,–,–
O=C(NN=Cc1ccc([N+](=O)[O-])s1)C(O)c1ccccc1 (stereo unspecified),·,·,·,·,·,–,·
Cc1cccc(OCCOCCSc2ncccn2)c1,–,–,–,–,–,–,·
COc1cc(C2c3c(c(C)c(C)oc3=O)Oc3c(C)c(C)oc(=O)c32)ccc1OS(=O)(=O)c1ccc(C)cc1,–,–,83.8,–,·,–,–
Nc1c(C(=O)Nc2ccccc2)sc2nc(N3CCOCC3)c3c(c12)CCCC3,·,·,–,·,·,·,·
CCCCCCCCNC(=O)/C(C#N)=C/c1ccccc1[N+](=O)[O-],–,–,57,–,–,–,73
Cc1cccc2cc(CN(Cc3cccs3)S(=O)(=O)c3ccc4c(c3)OCCO4)c(=O)[nH]c12,–,–,73,–,–,–,–
COC(=O)NN=C(C)c1ccc(OC(F)F)cc1OC(F)F,·,·,·,·,·,–,·
COc1cc(/C=C2/SC(N)=NC2=O)ccc1Oc1ccc([N+](=O)[O-])cc1[N+](=O)[O-],–,–,–,–,–,–,·
COc1ccc(C2=NN(C(=O)CSc3nc(=O)n4cccc(C)c4n3)C(c3ccc(C)cc3)C2)cc1 (stereo unspecified),–,–,90,–,·,–,–
CCS(=O)(=O)CCSc1nc2ccccc2o1,·,–,–,–,–,–,·
CCOC(=O)c1cc2c(=O)n3ccccc3nc2n(CC2CCCO2)c1=NC(C)=O (stereo unspecified),–,–,–,–,–,–,·
COc1cc(/C=C/C(=O)Nc2ccc(N3CCCCC3)c(S(=O)(=O)Nc3ccccc3Cl)c2)cc(OC)c1OC,–,–,58,–,–,–,–
CN1C(=S)SC(N2OC3C(=O)N(c4ccccc4)C(=O)C3C2c2ccc(Cl)cc2)C1(C)C (stereo unspecified),–,–,69,–,–,–,–
Cc1c(Cl)cccc1NC(=O)CCC(=O)NN=Cc1ccc[nH]1,·,·,·,·,·,–,·
CC1CCN(S(=O)(=O)c2ccc(NC(=O)N3c4ccccc4Sc4ccccc43)cc2)CC1,–,–,62,–,–,–,–
O=C(NN=Cc1cccs1)C(=O)N1CCCC1,·,·,·,·,·,–,·
O=[N+]([O-])c1ccc(NC(=S)NCCc2ccccc2)cc1,·,–,53,–,–,–,38
CC(=NNC(=O)C(N)=O)c1ccc(Br)cc1,·,·,·,·,·,–,·
O=C(NN=Cc1ccc(O)c(O)c1)NN=Cc1ccc(O)c(O)c1,·,·,·,·,·,–,·
CN(C)c1ccc(C=NNC(=O)COc2ccccc2)cc1,·,·,·,·,·,–,·
CCOC1=C2[C@H](c3cccs3)N(S(=O)(=O)c3ccc(C)cc3)C[C@H]2n2c(=O)n(-c3ccccc3)c(=O)n2C1,·,·,73,·,·,·,–
SMILES,HDAC3 inh,ALR inh,FAS-TE inh,Rtt109 Vps75,M18AAP inhibitor,UCH37 inh,FAS-TE conf
CCS(=O)(=O)c1ccc(-c2csc(-c3ccc(Cl)cc3)n2)c(Cl)c1Cl,–,–,70.6,–,–,–,52.2
C=C[C@@H]1c2cc(C)ccc2N(S(=O)(=O)c2ccc(C)cc2)[C@H](c2ccc(OC(C)=O)cc2)C1(C#N)C#N,–,–,52,–,·,–,–
CC(C)(C)c1ccc(CSc2nnc(-c3ccccn3)n2Cc2ccco2)cc1,–,–,53,–,–,–,–
NC(=Nc1nc2ccccc2o1)NC(=O)c1ccc([N+](=O)[O-])cc1,·,·,·,·,·,–,·
O=C(NNS(=O)(=O)c1ccc(F)cc1)c1cccc(O)c1,–,–,–,–,–,–,·
CC(C)(C)OC(=O)N1CCC2(CC1)Oc1ccc(F)cc1C(=O)C21CC(c2ccccc2)=NO1 (stereo unspecified),–,·,58.7,–,·,–,–
